Measurements: ChEMBL document CHEMBL2331274, “SAR based design of nicotinamides as a novel class of androgen receptor antagonists for prostate cancer” (J Med Chem, 2013)
Calls of active or inactive are those of the source. No cut-off for these calls is given here.

Legend:
[1] = (§1) Cytotoxicity against human androgen-independent/AR-positive C4-2 cells […] after 4 days by MTS/PMS assay; format: functional, cell-based; conditions: LNCaP C4-2, 96 h
PPC-1 = test: Cytotoxicity against human androgen-independent/AR-negative PPC1 cells after 3 days by MTS/PMS assay; format: functional, cell-based
[2] = target: T1, Androgen receptor (Mus musculus) (UniProt P19091); test: Antagonist activity against mouse androgen receptor assessed as reduction of 10 nM DHT-induced transcriptional activity at 10 uM after 24 hrs by cell-based luciferase reporter gene assay relative to control
T1 sequence (whole entry): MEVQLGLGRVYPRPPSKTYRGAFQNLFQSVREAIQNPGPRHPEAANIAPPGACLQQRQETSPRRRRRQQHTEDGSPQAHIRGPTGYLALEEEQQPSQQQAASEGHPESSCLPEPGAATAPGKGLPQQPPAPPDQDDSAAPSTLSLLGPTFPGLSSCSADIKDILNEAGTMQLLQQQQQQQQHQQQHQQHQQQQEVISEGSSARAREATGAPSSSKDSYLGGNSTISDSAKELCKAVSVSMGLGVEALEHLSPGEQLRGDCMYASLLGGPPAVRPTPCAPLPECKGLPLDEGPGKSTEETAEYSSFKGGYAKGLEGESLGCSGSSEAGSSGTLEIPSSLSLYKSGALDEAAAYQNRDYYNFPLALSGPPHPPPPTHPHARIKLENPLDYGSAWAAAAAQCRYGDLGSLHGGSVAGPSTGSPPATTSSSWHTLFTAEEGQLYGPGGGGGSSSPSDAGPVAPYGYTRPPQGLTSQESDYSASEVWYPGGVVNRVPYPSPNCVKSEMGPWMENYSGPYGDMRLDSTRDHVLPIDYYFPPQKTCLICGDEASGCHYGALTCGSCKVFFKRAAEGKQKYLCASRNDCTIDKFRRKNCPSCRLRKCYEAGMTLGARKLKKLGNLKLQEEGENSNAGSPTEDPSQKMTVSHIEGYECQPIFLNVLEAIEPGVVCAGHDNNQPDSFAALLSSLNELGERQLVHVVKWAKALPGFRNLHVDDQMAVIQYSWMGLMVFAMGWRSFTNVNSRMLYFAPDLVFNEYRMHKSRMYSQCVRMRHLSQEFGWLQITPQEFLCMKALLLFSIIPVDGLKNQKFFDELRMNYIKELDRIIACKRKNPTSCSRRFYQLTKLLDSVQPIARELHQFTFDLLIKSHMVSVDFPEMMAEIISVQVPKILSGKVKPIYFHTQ
Outline: (§2)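 Transcriptional activity is expressed as a percentage after 10 μM compound, given alone for agonist mode or with 10 nM DHT for antagonist mode. Data are from triplicate experiments.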

Androgen receptor [3] = target: T2, Androgen receptor (Mus musculus, UniProt P19091); test: Displacement of [3H] ]5alpha-DHT from mouse androgen receptor expressed in monkey COS7 cells after 2 hrs by scintillation counting analysis; format: cell-based, COS-7
T2 sequence (P19091 whole entry): T1 sequence (whole entry)

MEF = test: Cytotoxicity against mouse MEF cells at 10 uM after 4 days by MTS/PMS assay; format: cell-based; conditions: 96 h
[4] = target: T3, Androgen receptor (Homo sapiens) (UniProt P10275); test: Inhibition of DHT-induced androgen receptor-mediated GFP-AR protein nuclear translocation in human PPC1 cells at 10 uM after 1 hr by DAPI staining-based fluorescence microscopic analysis; format: cell-based; conditions: PPC-1
T3 sequence (whole entry): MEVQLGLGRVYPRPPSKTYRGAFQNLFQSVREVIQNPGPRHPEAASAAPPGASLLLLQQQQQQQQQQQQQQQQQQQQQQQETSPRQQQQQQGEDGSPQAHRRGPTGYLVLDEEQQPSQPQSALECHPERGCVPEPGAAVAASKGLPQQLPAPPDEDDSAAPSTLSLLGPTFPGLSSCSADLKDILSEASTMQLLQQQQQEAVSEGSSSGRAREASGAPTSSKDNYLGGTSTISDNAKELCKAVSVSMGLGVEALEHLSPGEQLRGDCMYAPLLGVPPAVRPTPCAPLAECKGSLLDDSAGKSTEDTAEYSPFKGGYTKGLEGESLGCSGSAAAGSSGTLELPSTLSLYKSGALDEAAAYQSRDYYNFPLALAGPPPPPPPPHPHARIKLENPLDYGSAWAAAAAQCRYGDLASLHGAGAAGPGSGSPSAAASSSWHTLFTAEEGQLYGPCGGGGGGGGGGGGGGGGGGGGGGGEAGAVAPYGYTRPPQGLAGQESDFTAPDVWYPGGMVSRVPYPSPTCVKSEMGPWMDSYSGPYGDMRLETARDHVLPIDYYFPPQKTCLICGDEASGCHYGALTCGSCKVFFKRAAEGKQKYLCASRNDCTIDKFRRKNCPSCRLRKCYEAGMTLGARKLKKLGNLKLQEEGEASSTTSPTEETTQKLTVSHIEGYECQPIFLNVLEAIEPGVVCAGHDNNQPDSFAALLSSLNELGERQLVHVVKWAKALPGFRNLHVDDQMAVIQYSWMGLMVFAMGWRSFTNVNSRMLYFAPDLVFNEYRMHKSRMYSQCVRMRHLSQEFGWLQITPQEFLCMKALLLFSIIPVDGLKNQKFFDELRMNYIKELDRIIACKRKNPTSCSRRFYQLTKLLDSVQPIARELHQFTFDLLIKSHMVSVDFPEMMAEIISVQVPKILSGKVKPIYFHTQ

[5] = target: T3, Androgen receptor (Homo sapiens); test: Inhibition of androgen receptor-mediated SRC1 coactivator recruitment in human PPC1 cells at 10 uM after 1 hr by DAPI staining-based fluorescence microscopic analysis; format: cell-based; conditions: PPC-1
LNCaP [6] = test: Cytotoxicity against human androgen-dependent LNCAP cells at 10 uM after 7 days by MTS/PMS assay relative to control; format: functional
[7] = target: T1, Androgen receptor (Mus musculus); test: Agonist activity at mouse androgen receptor at 10 uM after 24 hrs by cell-based luciferase reporter gene assay relative to control; outline: as §2
Androgen receptor [8] = target: T2, Androgen receptor; test: Antagonist activity at mouse androgen receptor assessed as inhibition of transactivation after 24 hrs by cell-based luciferase reporter gene assay
[9] = target: T3, Androgen receptor (Homo sapiens); test: Inhibition of androgen receptor-mediated SRC2 coactivator recruitment in human PPC1 cells at 10 uM after 1 hr by DAPI staining-based fluorescence microscopic analysis; format: cell-based; conditions: PPC-1
LNCaP [10] = test: Cytotoxicity against human androgen-dependent LNCAP cells after 6 days by MTS/PMS assay; format: functional, cell-based; conditions: 144 h
LNCaP C4-2 = test: as §1; format: functional, cell-based

inhibition [2] | Ki (Androgen receptor [3]) | inhibition [4] | inhibition [5] | Activity [7] | IC50 (Androgen receptor [8]) | inhibition [9] | SMILES | IC50 [1] | Activity (PPC-1) | Activity (MEF) | inhibition of growth at 10 µM (LNCaP [6]; 168 h, read-out: GI) | IC50 (LNCaP [10]) | growth inhibition (GI) (LNCaP C4-2) | growth inhibition (GI) (LNCaP [6])
95.6% | 25600 nM | Active | Active | 4.7% | 990 nM | Active | COc1ccc2c(c1OC)CCN(c1ccc(C(=O)Nc3cccc(C)n3)cn1)C2 | 2500 nM | inactive | Non-toxic | 90% | 680 nM |  | 
89.9% | 1460 nM |  | Active | 3% | 4450 nM | Active | Cc1cccc(NC(=O)c2ccc(N3CCc4ccccc4C3)nc2)n1 |  | inactive |  |  |  | Active | Active
